# From ChEMBL document CHEMBL1955865, “Synthesis of novel spirooxindole derivatives by one pot multicomponent reaction and their antimicrobial activity” (2012)
# Experiments:
# Candida albicans [1] = experiment: Antifungal activity against Candida albicans MTCC 227 after 48 to 72 hrs by twofold serial dilution method; format: functional
# In short: (§1)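 Broth two-fold serial dilution, 1000 to 15.62 µg/ml, with compound dissolved in 2% DMSO, in 96-well plates. Filamentous fungal spores came from 10-day SDA slants at 28 °C, and yeast from SDB grown 48 h at 28 °C. Incubation was 48-72 h at 28 °C. MIC was the lowest concentration with no visible fungal growth.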
# Botrytis cinerea [2] = experiment: Antifungal activity against Botrytis cinerea at 1000 ug/disc after 48 hrs by disc diffusion assay; format: functional; conditions: read-out: IZ
# In short: (§2)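 Fungal disc diffusion with inoculum from SDA spores (filamentous) or SDB culture (yeast). Test cultures were swabbed on agar, and discs at 1000 µg/disc were left 30 min at room temperature, with a solvent negative control. Plates were incubated 48 h at 27 °C. Zone of inhibition was measured in mm, and the experiment was repeated twice.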
# Staphylococcus aureus [3] = experiment: Antibacterial activity against Staphylococcus aureus MTCC 96 at 1000 ug/disc after 24 hrs by disc diffusion assay; format: functional; conditions: MTCC 96, 24 h, read-out: IZ
# In short: (§3)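 Disc diffusion on Mueller Hinton agar. Cultures (about 10^4 CFU/ml) were swabbed on and dried 10 min. Discs loaded at 1000 µg/disc were left 30 min at room temperature for diffusion, with a solvent negative control. Plates were incubated 24 h at 37 °C. Inhibition zones were measured in mm, and the experiment was done twice.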
# [4] = tested on: Salmonella enterica subsp. enterica serovar Paratyphi B; experiment: Antibacterial activity against Salmonella paratyphi B after 24 hrs by twofold serial dilution method; format: functional
# In short: (§4)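 Broth microdilution in MHB following the standard bacterial reference method. Compound was dissolved in DMSO (2%) and serially diluted two-fold from 1000 to 15.62 µg/ml in 96-well plates, with an inoculum of about 10^4 CFU/ml. Streptomycin and ciprofloxacin were positive controls. After 24 h at 37 °C, 5 µl of broth was subcultured on MHA. MIC was the lowest concentration without visible growth on agar.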
# Micrococcus luteus [5] = experiment: Antibacterial activity against Micrococcus luteus after 24 hrs by twofold serial dilution method; format: functional
# In short: (§5)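 Bacteria grown in Mueller Hinton broth for 24 h at 37 °C and diluted to about 10^4 CFU/ml. Compound in 2% DMSO was serially diluted two-fold (1000 to 15.62 µg/ml) in medium in 96-well plates and inoculated. Plates were incubated 24 h at 37 °C. 5 µl of broth was spotted onto MHA, and MIC was taken as the lowest concentration with no visible growth on agar.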
# Staphylococcus aureus [6] = experiment: Antibacterial activity against Staphylococcus aureus MTCC 96 after 24 hrs by twofold serial dilution method; format: functional; conditions: MTCC 96, 24 h; in short: as §5
# Candida albicans [7] = experiment: Antifungal activity against Candida albicans MTCC 227 at 1000 ug/disc after 48 hrs by disc diffusion assay; format: functional; conditions: MTCC 227, 48 h, read-out: IZ; in short: as §2
# [8] = Antifungal activity against Malassezia pachydermatis after 48 to 72 hrs by twofold serial dilution method; format: functional; in short: as §1
# Proteus vulgaris [9] = experiment: Antibacterial activity against Proteus vulgaris MTCC 1771 after 24 hrs by twofold serial dilution method; format: functional; conditions: MTCC 1771, 24 h; in short: as §5
# [10] = Antifungal activity against Malassezia pachydermatis at 1000 ug/disc after 48 hrs by disc diffusion assay; format: functional; in short: as §2
# Proteus vulgaris [11] = experiment: Antibacterial activity against Proteus vulgaris MTCC 1771 at 1000 ug/disc after 24 hrs by disc diffusion assay; format: functional; conditions: MTCC 1771, 24 h, read-out: IZ; in short: as §3
# Klebsiella pneumoniae [12] = experiment: Antibacterial activity against Klebsiella pneumoniae MTCC 109 after 24 hrs by twofold serial dilution method; format: functional; conditions: MTCC 109, 24 h; in short: as §5
# Salmonella typhimurium [13] = experiment: Antibacterial activity against Salmonella Typhimurium MTCC 1251 at 1000 ug/disc after 24 hrs by disc diffusion assay; format: functional, Salmonella enterica subsp. enterica serovar Typhimurium; conditions: Salmonella enterica, MTCC 1251, 24 h; read-out: IZ; in short: as §3
# Klebsiella pneumoniae [14] = experiment: Antibacterial activity against Klebsiella pneumoniae MTCC 109 at 1000 ug/disc after 24 hrs by disc diffusion assay; format: functional; conditions: MTCC 109, 24 h, read-out: IZ; in short: as §3
# Micrococcus luteus [15] = experiment: Antibacterial activity against Micrococcus luteus at 1000 ug/disc after 24 hrs by disc diffusion assay; format: functional; conditions: read-out: IZ; in short: as §3
# Staphylococcus aureus [16] = experiment: Antibacterial activity against methicillin-resistant Staphylococcus aureus at 1000 ug/disc after 24 hrs by disc diffusion assay; format: functional; conditions: read-out: IZ
# In short: (§6)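 Disc diffusion on Mueller Hinton agar. Bacteria were grown 24 h at 37 °C in MHB and diluted to about 10^4 CFU/ml, swabbed onto plates and dried 10 min. Discs were loaded at 1000 μg/disc and held 30 min at room temperature for diffusion. Solvent served as negative control. After 24 h at 37 °C, inhibition zones were read in mm; run twice.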
# Salmonella typhimurium [17] = experiment: Antibacterial activity against Salmonella Typhimurium MTCC 1251 after 24 hrs by two-fold serial dilution method; format: functional, Salmonella enterica subsp. enterica serovar Typhimurium; conditions: Salmonella enterica, MTCC 1251, 24 h; in short: as §5
# Klebsiella aerogenes [18] = experiment: Antibacterial activity against Enterobacter aerogenes MTCC 111 at 1000 ug/disc after 24 hrs by disc diffusion assay; format: functional; conditions: MTCC 111, 24 h, read-out: IZ; in short: as §3
# Klebsiella aerogenes [19] = experiment: Antibacterial activity against Enterobacter aerogenes MTCC 111 after 24 hrs by twofold serial dilution method; format: functional; conditions: MTCC 111, 24 h; in short: as §5
# Staphylococcus aureus [20] = experiment: Antibacterial activity against methicillin-resistant Staphylococcus aureus after 24 hrs by twofold serial dilution method; format: functional; in short: as §4
# [21] = tested on: Salmonella enterica subsp. enterica serovar Paratyphi B; experiment: Antibacterial activity against Salmonella paratyphi B at 1000 ug/disc after 24 hrs by disc diffusion assay; format: functional; conditions: read-out: IZ; in short: as §6
# Botrytis cinerea [22] = experiment: Antifungal activity against Botrytis cinerea after 48 to 72 hrs by twofold serial dilution method; format: functional; in short: as §1
Compound,MIC (Candida albicans [1]) [µg/mL],zone of inhibition at 1000 µg/disc (Botrytis cinerea [2]) [mm],zone of inhibition at 1000 µg/disc (Staphylococcus aureus [3]) [mm],MIC [4] [µg/mL],MIC (Micrococcus luteus [5]) [µg/mL],MIC (Staphylococcus aureus [6]) [µg/mL],zone of inhibition at 1000 µg/disc (Candida albicans [7]) [mm],MIC [8] [µg/mL],MIC (Proteus vulgaris [9]) [µg/mL],inhibition zone (IZ) [10] [mm],zone of inhibition at 1000 µg/disc (Proteus vulgaris [11]) [mm],MIC (Klebsiella pneumoniae [12]) [µg/mL],zone of inhibition at 1000 µg/disc (Salmonella typhimurium [13]) [mm],zone of inhibition at 1000 µg/disc (Klebsiella pneumoniae [14]) [mm],zone of inhibition at 1000 µg/disc (Micrococcus luteus [15]) [mm],zone of inhibition at 1000 µg/disc (Staphylococcus aureus [16]) [mm],MIC (Salmonella typhimurium [17]) [µg/mL],zone of inhibition at 1000 µg/disc (Klebsiella aerogenes [18]) [mm],MIC (Klebsiella aerogenes [19]) [µg/mL],MIC (Staphylococcus aureus [20]) [µg/mL],also measured
CCCCCCN1C(=O)C2(C3=C(CN2C)C(=O)c2ccccc2C3=O)c2ccccc21 (stereo not given),125,10,12,500,250,250,14,250,500,12,10,500,16,10,10,10,62.5,13,250,500,zone of inhibition at 1000 µg/disc [21]: 8 mm; MIC (Botrytis cinerea [22]): 500 µg/mL
Cc1ccc2c(c1)C1(C(=O)N2)C2=C(CN1C)C(=O)c1ccccc1C2=O (stereo not given),250,9,15,125,62.5,31.2,8,125,250,12,9,62.5,12,13,13,12,250,13,125,125,zone of inhibition at 1000 µg/disc [21]: 11 mm; MIC (Botrytis cinerea [22]): 250 µg/mL
CN1C(=O)C2(C3=C(CN2C)C(=O)c2ccccc2C3=O)c2ccccc21 (stereo not given),250,8,13,250,125,62.5,9,125,125,11,10,31.2,14,18,12,10,125,10,125,250,zone of inhibition at 1000 µg/disc [21]: 11 mm; MIC (Botrytis cinerea [22]): 250 µg/mL
C#CCN1C(=O)C2(C3=C(CN2C)C(=O)c2ccccc2C3=O)c2ccccc21 (stereo not given),250,10,13,250,125,125,10,250,500,10,9,250,15,11,12,10,62.5,11,250,125,zone of inhibition at 1000 µg/disc [21]: 10 mm; MIC (Botrytis cinerea [22]): 250 µg/mL
CN1CC2=C(C(=O)c3ccccc3C2=O)C12C(=O)Nc1ccccc12 (stereo not given),125,10,15,250,125,62.5,10,250,250,11,11,125,12,13,13,10,125,10,250,250,zone of inhibition at 1000 µg/disc [21]: 10 mm; MIC (Botrytis cinerea [22]): 125 µg/mL
